# Reference: ChEMBL document CHEMBL3632609, “Hederagenin as a triterpene template for the development of new antitumor compounds” (Eur J Med Chem, 2015)
# pEC50: −log10 of the molar value.
# Tests used:
# Type in all cases: functional, cell-based
# [1] = Cytotoxicity against human 518A2 cells assessed as cell survival after 96 hrs by sulforhodamine B assay; conditions: 518A2, 96 h
# Procedure, shortened: (§1)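 Cells in exponential growth were seeded at densities that avoided confluence and, after 24 h, exposed to serial compound dilutions (0-30 μM, DMSO ≤0.5% final) for 96 h. Cells were then fixed with 10% TCA at 4 °C, washed with water, and stained with 0.4% SRB for about 20 min. Excess dye was removed with 1% acetic acid, bound dye was taken up in 10 mM Tris base, and absorbance was read at 570 nm.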
# A2780 = assay: Cytotoxicity against human A2780 cells assessed as cell survival after 96 hrs by sulforhodamine B assay; conditions: A2780, 96 h; procedure, shortened: as §1
# HT-29 = assay: Cytotoxicity against human HT-29 cells assessed as cell survival after 96 hrs by sulforhodamine B assay; conditions: HT-29, 96 h; procedure, shortened: as §1
# MCF7 = assay: Cytotoxicity against human MCF7 cells assessed as cell survival after 96 hrs by sulforhodamine B assay; conditions: MCF7, 96 h; procedure, shortened: as §1
# A549 = assay: Cytotoxicity against human A549 cells assessed as cell survival after 96 hrs by sulforhodamine B assay; conditions: A549, 96 h; procedure, shortened: as §1
# 8505C = assay: Cytotoxicity against human 8505C cells assessed as cell survival after 96 hrs by sulforhodamine B assay; procedure, shortened: as §1
SMILES,pEC50 [1],pEC50 (A2780),pEC50 (HT-29),pEC50 (MCF7),pEC50 (A549),pEC50 (8505C)
CC1(C)CC[C@]2(C(=O)OCc3ccc(F)cc3)CC[C@]3(C)C(=CC[C@@H]4[C@@]5(C)CC[C@H](O)[C@@](C)(CO)[C@@H]5CC[C@]43C)[C@@H]2C1,4.99,4.94,4.95,5.04,5.07,5.17
CC1(C)CC[C@]2(C(=O)OCc3ccccc3F)CC[C@]3(C)C(=CC[C@@H]4[C@@]5(C)CC[C@H](O)[C@@](C)(CO)[C@@H]5CC[C@]43C)[C@@H]2C1,5.00,4.87,4.88,4.90,4.88,4.95
Cc1cccc(COC(=O)[C@]23CCC(C)(C)C[C@H]2C2=CC[C@@H]4[C@@]5(C)CC[C@H](O)[C@@](C)(CO)[C@@H]5CC[C@@]4(C)[C@]2(C)CC3)c1,4.96,4.86,4.84,4.87,4.87,5.01
CC1(C)CC[C@]2(C(=O)OCCC3OCCCO3)CC[C@]3(C)C(=CC[C@@H]4[C@@]5(C)CC[C@H](O)[C@@](C)(CO)[C@@H]5CC[C@]43C)[C@@H]2C1,4.95,4.82,4.87,4.90,4.88,4.88
CC1(C)CC[C@]2(C(=O)NCCN3CCCCC3)CC[C@]3(C)C(=CC[C@@H]4[C@@]5(C)CC[C@H](O)[C@@](C)(CO)[C@@H]5CC[C@]43C)[C@@H]2C1,5.43,5.74,5.89,5.19,5.57,5.44
CC1(C)CC[C@]2(C(=O)OCc3c(F)cccc3F)CC[C@]3(C)C(=CC[C@@H]4[C@@]5(C)CC[C@H](O)[C@@](C)(CO)[C@@H]5CC[C@]43C)[C@@H]2C1,5.12,4.94,4.92,4.99,4.93,5.06
CC1(C)CC[C@]2(C(=O)OCc3cccc(Cl)c3)CC[C@]3(C)C(=CC[C@@H]4[C@@]5(C)CC[C@H](O)[C@@](C)(CO)[C@@H]5CC[C@]43C)[C@@H]2C1,4.93,4.86,4.83,4.89,4.89,4.92
C#CCNC(=O)[C@]12CCC(C)(C)C[C@H]1C1=CC[C@@H]3[C@@]4(C)CC[C@H](O)[C@@](C)(CO)[C@@H]4CC[C@@]3(C)[C@]1(C)CC2,4.67,4.83,4.76,4.77,4.77,4.66
COc1cc(COC(=O)[C@]23CCC(C)(C)C[C@H]2C2=CC[C@@H]4[C@@]5(C)CC[C@H](O)[C@@](C)(CO)[C@@H]5CC[C@@]4(C)[C@]2(C)CC3)cc(OC)c1,4.90,4.87,4.85,4.87,4.85,4.89
CC1(C)CC[C@]2(C(=O)O)CC[C@]3(C)C(=CC[C@@H]4[C@@]5(C)CC[C@H](O)[C@@](C)(CO)[C@@H]5CC[C@]43C)[C@@H]2C1 [HEDERAGENIN],4.46,4.70,4.30,4.59,4.54,4.42
CC1(C)CC[C@]2(C(=O)OCCCN3C(=O)c4ccccc4C3=O)CC[C@]3(C)C(=CC[C@@H]4[C@@]5(C)CC[C@H](O)[C@@](C)(CO)[C@@H]5CC[C@]43C)[C@@H]2C1,5.06,4.92,4.87,5.05,4.94,4.99
CC1(C)CC[C@]2(C(=O)OCc3cccc([N+](=O)[O-])c3)CC[C@]3(C)C(=CC[C@@H]4[C@@]5(C)CC[C@H](O)[C@@](C)(CO)[C@@H]5CC[C@]43C)[C@@H]2C1,5.09,4.92,4.92,5.08,5.09,5.18
CC1(C)CC[C@]2(C(=O)OCc3ccc(F)cc3F)CC[C@]3(C)C(=CC[C@@H]4[C@@]5(C)CC[C@H](O)[C@@](C)(CO)[C@@H]5CC[C@]43C)[C@@H]2C1,5.02,4.89,4.89,4.94,4.94,5.10
CC1(C)CC[C@]2(C(=O)OCc3c(F)c(F)c(F)c(F)c3F)CC[C@]3(C)C(=CC[C@@H]4[C@@]5(C)CC[C@H](O)[C@@](C)(CO)[C@@H]5CC[C@]43C)[C@@H]2C1,4.89,4.88,4.79,4.78,4.83,4.85
CC1(C)CC[C@]2(C(=O)OCc3ccc(Br)cc3)CC[C@]3(C)C(=CC[C@@H]4[C@@]5(C)CC[C@H](O)[C@@](C)(CO)[C@@H]5CC[C@]43C)[C@@H]2C1,4.94,4.88,4.86,4.87,4.87,5.07
Cc1ccccc1COC(=O)[C@]12CCC(C)(C)C[C@H]1C1=CC[C@@H]3[C@@]4(C)CC[C@H](O)[C@@](C)(CO)[C@@H]4CC[C@@]3(C)[C@]1(C)CC2,5.05,4.89,4.88,4.95,4.90,5.08
CC1(C)CC[C@]2(C(=O)OCc3ccccc3Cl)CC[C@]3(C)C(=CC[C@@H]4[C@@]5(C)CC[C@H](O)[C@@](C)(CO)[C@@H]5CC[C@]43C)[C@@H]2C1,4.93,4.87,4.87,4.90,4.87,5.02
CC1(C)CC[C@]2(C(=O)NCCN3CCOCC3)CC[C@]3(C)C(=CC[C@@H]4[C@@]5(C)CC[C@H](O)[C@@](C)(CO)[C@@H]5CC[C@]43C)[C@@H]2C1,< 4.52,< 4.52,< 4.52,< 4.52,< 4.52,< 4.52
CC1(C)CC[C@]2(C(=O)OCc3ccccc3[N+](=O)[O-])CC[C@]3(C)C(=CC[C@@H]4[C@@]5(C)CC[C@H](O)[C@@](C)(CO)[C@@H]5CC[C@]43C)[C@@H]2C1,4.99,4.89,4.89,4.99,4.96,5.06
CC1(C)CC[C@]2(C(=O)OCc3c(Cl)cccc3Cl)CC[C@]3(C)C(=CC[C@@H]4[C@@]5(C)CC[C@H](O)[C@@](C)(CO)[C@@H]5CC[C@]43C)[C@@H]2C1,5.04,4.84,4.88,4.90,4.89,5.03
CC1(C)CC[C@]2(C(=O)OCc3ccc([N+](=O)[O-])cc3)CC[C@]3(C)C(=CC[C@@H]4[C@@]5(C)CC[C@H](O)[C@@](C)(CO)[C@@H]5CC[C@]43C)[C@@H]2C1,5.08,5.11,5.11,5.11,5.19,5.21
CC1(C)CC[C@]2(C(=O)OCc3ccccc3)CC[C@]3(C)C(=CC[C@@H]4[C@@]5(C)CC[C@H](O)[C@@](C)(CO)[C@@H]5CC[C@]43C)[C@@H]2C1,5.11,5.01,5.02,5.10,5.15,5.12
CC1(C)CC[C@]2(C(=O)OCc3ccc(Cl)cc3)CC[C@]3(C)C(=CC[C@@H]4[C@@]5(C)CC[C@H](O)[C@@](C)(CO)[C@@H]5CC[C@]43C)[C@@H]2C1,4.94,4.89,4.87,4.90,5.01,5.09
CC1(C)CC[C@]2(C(=O)OCc3ccccc3Br)CC[C@]3(C)C(=CC[C@@H]4[C@@]5(C)CC[C@H](O)[C@@](C)(CO)[C@@H]5CC[C@]43C)[C@@H]2C1,4.96,4.84,4.84,4.90,4.88,5.11
Cc1ccc(COC(=O)[C@]23CCC(C)(C)C[C@H]2C2=CC[C@@H]4[C@@]5(C)CC[C@H](O)[C@@](C)(CO)[C@@H]5CC[C@@]4(C)[C@]2(C)CC3)cc1,4.93,4.83,4.83,4.86,4.86,5.06
C#CCOC(=O)[C@]12CCC(C)(C)C[C@H]1C1=CC[C@@H]3[C@@]4(C)CC[C@H](O)[C@@](C)(CO)[C@@H]4CC[C@@]3(C)[C@]1(C)CC2,4.91,4.77,4.75,4.81,4.80,4.88
CC1(C)CC[C@]2(C(=O)On3nnc4ccccc43)CC[C@]3(C)C(=CC[C@@H]4[C@@]5(C)CC[C@H](O)[C@@](C)(CO)[C@@H]5CC[C@]43C)[C@@H]2C1,5.07,5.06,4.95,5.11,5.02,5.02
CC1(C)CC[C@]2(C(=O)OCc3cccc(Br)c3)CC[C@]3(C)C(=CC[C@@H]4[C@@]5(C)CC[C@H](O)[C@@](C)(CO)[C@@H]5CC[C@]43C)[C@@H]2C1,4.86,4.84,4.82,4.85,4.85,4.86
CC1(C)CC[C@]2(C(=O)NCc3ccccc3)CC[C@]3(C)C(=CC[C@@H]4[C@@]5(C)CC[C@H](O)[C@@](C)(CO)[C@@H]5CC[C@]43C)[C@@H]2C1,4.86,4.94,4.82,4.84,4.80,4.87
